Activity calls are given as the source filed them.
Experiments:
Listeria monocytogenes [1] = assay: Antibacterial activity against extracellular Listeria monocytogenes EGDe at four times of MIC by time-kill study; assay type: functional, organism-based
Procedure, shortened: (§1)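 EGDe inoculum of 5 x 10^8 bacteria in Mueller-Hinton broth at 37°C. Antibiotic was added at 1x, 4x, 8x or 400x MIC. Counts were done in triplicate at set times by plating serial 10-fold dilutions on BHI agar, with or without 2 µg/ml moxifloxacin, for 48 h. Results are CFU/ml, means ± SE of three experiments. Bactericidal was defined as a >3-log10 drop at 24 h.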

Listeria monocytogenes [2] = assay: Antibacterial activity against intracellular Listeria monocytogenes EGDe infected in bone marrow-derived BALB/c mouse macrophage assessed as prevention of bacterial release and spread of infection by preventing macrophage lysis after 24 hrs; assay type: functional, organism-based
Listeria monocytogenes [3] = assay: Antibacterial activity against extracellular Listeria monocytogenes EGDe assessed as reduction in bacterial count at eight times of MIC after 24 hrs by time-kill study; assay type: functional, organism-based; procedure, shortened: as §1
Listeria monocytogenes [4] = assay: Antibacterial activity against intracellular Listeria monocytogenes EGDe infected in bone marrow-derived BALB/c mouse macrophage assessed as reduction in bacterial count at four-eitght times of MIC after 3 hrs; assay type: functional, organism-based
Procedure, shortened: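 Bone marrow macrophages from BALB/c mice (7-8 weeks) were differentiated for 7 days in RPMI 1640 with 10% decomplemented FCS and 10% L-cell medium, at 37°C and 10% CO2. Cells at 3 x 10^5/ml were infected for 15 min at a bacteria:macrophage ratio of 10:1, washed, and preincubated for 45 min. They were then given antibiotic for up to 24 h, lysed in 0.1% Triton X-100, and plated in triplicate. Results are CFU/well, means ± SE of three experiments.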

Listeria monocytogenes [5] = assay: Antibacterial activity against extracellular Listeria monocytogenes EGDe assessed as reduction in bacterial count at eight times of MIC after 6 hrs by time-kill study; assay type: functional; procedure, shortened: as §1
Listeria monocytogenes [6] = assay: Antibacterial activity against extracellular Listeria monocytogenes EGDe assessed as reduction in bacterial count at four times of MIC after 24 hrs by time-kill study; assay type: functional, organism-based; procedure, shortened: as §1
Listeria monocytogenes [7] = assay: Antibacterial activity against intracellular Listeria monocytogenes EGDe infected in bone marrow-derived BALB/c mouse macrophage assessed as changes in morphology of intracellular bacteria observed to be ghostly, chained, and elongated at >= MIC after 48 hrs by microscopy; assay type: functional, organism-based
Listeria monocytogenes [8] = assay: Antibacterial activity against extracellular Listeria monocytogenes EGDe at MIC by time-kill study; assay type: functional, organism-based; procedure, shortened: as §1
Listeria monocytogenes [9] = assay: Antibacterial activity against extracellular Listeria monocytogenes EGDe assessed as reduction in bacterial count at four times of MIC after 6 hrs by time-kill study; assay type: functional; procedure, shortened: as §1
Listeria monocytogenes [10] = assay: Antibacterial activity against intracellular Listeria monocytogenes EGDe infected in bone marrow-derived BALB/c mouse macrophage assessed as reduction in the formation of filopodium-like projections at >= MIC after 48 hrs by microscopy; assay type: functional, organism-based
Listeria monocytogenes [11] = assay: Antibacterial activity against intracellular Listeria monocytogenes EGDe infected in bone marrow-derived BALB/c mouse macrophage assessed as reduction in the number of infected macrophages after 3 hrs; assay type: functional, organism-based
Procedure, shortened: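 Infected BALB/c bone marrow macrophages were stained with May-Grunwald-Giemsa and examined microscopically to determine the infection rate. Observations were made at 3, 6 and 24 h of exposure to antibiotic at 1x MIC or Cmax, or with no antibiotic.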

Listeria monocytogenes [12] = assay: Antibacterial activity against extracellular Listeria monocytogenes EGDe at 400 times of MIC by time-kill study; assay type: functional, organism-based; procedure, shortened: as §1

Compound	Activity (Listeria monocytogenes [1])	Activity (Listeria monocytogenes [2])	Activity (Listeria monocytogenes [3])	Activity (Listeria monocytogenes [4])	log10CFU/ml (Listeria monocytogenes [5])	Activity (Listeria monocytogenes [6])	Activity (Listeria monocytogenes [7])	Activity (Listeria monocytogenes [8])	log10CFU/ml (Listeria monocytogenes [9])	Activity (Listeria monocytogenes [10])	Activity (Listeria monocytogenes [11])	Activity (Listeria monocytogenes [12])
COc1c(N2C[C@@H]3CCCN[C@@H]3C2)c(F)cc2c(=O)c(C(=O)O)cn(C3CC3)c12 [MOXIFLOXACIN]	Active	Active	Active	Active	3	Active	Active	inactive	3	Active		
CC1(C)S[C@@H]2[C@H](NC(=O)[C@H](N)c3ccc(O)cc3)C(=O)N2[C@H]1C(=O)O	Active	inactive		inactive				inactive		inactive	inactive	Active
